Where only a bound is given, the exact number is not on record here.

In one test the target is Histone deacetylase. Put plainly: Inhibitory concentration against human histone deacetylase. Type of test: protein assay.
Conditions: not given
For the molecule `CSCCCCCCC(=O)Nc1ccccc1`, the IC50 (commonly the concentration that gives 50% inhibition) is above 100 µM.

Consider `O=C(CCCCCCS(=O)(=O)NO)Nc1ccccc1`, for which the half-inhibitory concentration (IC50) is above 100 µM.

`CNC(=O)C(=O)CCCCCCC(=O)Nc1ccccc1` showed an IC50 of 0.34 µM.

For the molecule `C#CCN(CC#C)CCCCCC(=O)Nc1ccccc1`, the IC50 was above 100 µM.

As to `O=C(CO)NCCCCCC(=O)Nc1ccccc1`, the IC50 was above 100 µM.

As to `NCC(=O)NCCCCCC(=O)Nc1ccccc1`, the half-maximal inhibitory concentration (IC50) was above 100 µM.

Turning to `O=CN(O)CCCCCCCC(=O)Nc1ccccc1`, the IC50 was 2.8 µM.

Take `C#CCNCCCCCC(=O)Nc1ccccc1`: the IC50 is above 100 µM.

The molecule `O=C(CCCCCCS)Nc1nc2ccccc2s1` returned an IC50 of 0.34 µM.

Staying with this test, now noted: read-out: IC50.
For `O=C(CCCCCCS)Nc1ccc(-c2ccccc2)cc1`, the 50% inhibitory concentration (IC50) amounted to 1.1 µM.

On to `O=C(NCCCCCCS)c1cc2ccccc2[nH]1`, for which the IC50 came out at 0.1 µM.

As for `O=C(CCCCCCS)Nc1nc(-c2ccccc2)cs1`, the half-inhibitory concentration (IC50) was found to be 0.17 µM.

As to `O=C(CCCCCCS)Nc1cccc(Oc2ccccc2)c1`, the half-inhibitory concentration (IC50) came out at 0.21 µM.

For the molecule `O=C(NCCCCCCS)c1ccccc1`, the half-maximal inhibitory concentration (IC50) was determined as 0.36 µM.

Consider `O=C(CCCCCCS)Nc1cccnc1`, for which the IC50 came out at 0.11 µM.

Turning to `O=C(CCCCCCS)Nc1ccc(Oc2ccccc2)cc1`, the IC50 was determined as 0.62 µM.

Take `CN(C)c1ccc(NC(=O)CCCCCCS)cc1`: the IC50 came out at 1.2 µM.

As for `CN(C)c1ccc(C(=O)NCCCCCCS)cc1`, the concentration for half-maximal inhibition (IC50) is 0.61 µM.

Regarding `O=C(NCCCCCCS)c1ccc2ccccc2c1`, the concentration for half-maximal inhibition (IC50) turned out to be 0.085 µM.

Regarding `SCCCCCCOc1ccccc1`, the IC50 is 11 µM.

Take `O=C(CCCCCCS)Nc1cccc(-c2ccccc2)c1`: the half-maximal inhibitory concentration (IC50) was 0.075 µM.

The test system of the next test is NCI-H460. The experiment in a line: Inhibition of human lung cancer NCI-H460 cell growth. Type of test: functional, cell-based.
Conditions: not given
In a few lines:
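Cells seeded at 1500/well, 37 °C; after 24 h exposed to compounds at various concentrations in 10% FBS RPMI-1640, 37 °C, 5% CO₂, 48 h. Stained with 0.5 mg/mL methylene blue, room temperature, 30 min; dye dissolved in 3% aqueous HCl, absorbance at 660 nm. EC₅₀ reported as mean of at least two experiments.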
Regarding `O=C(CCCCCCSC(=O)c1ccc([N+](=O)[O-])cc1)Nc1ccccc1`, the EC50 (as a rule, the concentration giving half of the maximal effect) amounted to 24 µM.

`CC(C)C(=O)SCCCCCCC(=O)Nc1cccc(Oc2ccccc2)c1` registered an EC50 of 25 µM.

With `CC(C)C(=O)SCCCCCCNC(=O)c1cc2ccccc2[nH]1`, a half-maximal response (EC50) required 12 µM.

Molecule `CCC(=O)SCCCCCCC(=O)Nc1ccccc1` had a 50% effective concentration (EC50) of 28 µM.

`CC(C)C(=O)SCCCCCCC(=O)Nc1cnc2ccccc2c1` returned a half-maximal effective concentration (EC50) of 8 µM.

`CC(C)C(=O)SCCCCCCNC(=O)c1cc2ccccc2o1` had an EC50 of 4.1 µM.

`CC(C)(C)C(=O)OCSCCCCCCC(=O)Nc1ccccc1` registered a concentration giving a half-maximal response (EC50) of 25 µM.

`CC(C)C(=O)SCCCCCCC(=O)Nc1cccnc1` returned a half-maximal effective concentration (EC50) of 2.9 µM.

In turn, `O=C(CCCCCCSC(=O)C1CC1)Nc1ccccc1` returned a concentration giving a half-maximal response (EC50) of 27 µM.

In turn, `CC(C)(C)C(=O)SCCCCCCC(=O)Nc1ccccc1` came in with a concentration giving a half-maximal response (EC50) above 50 µM.

In turn, `CC(=O)SCCCCCCC(=O)Nc1ccccc1` returned an EC50 of 36 µM.

In the case of `CCCC(=O)SCCCCCCC(=O)Nc1ccccc1`, a half-maximal response (EC50) required 22 µM.

As for `CC(C)C(=O)SCCCCCCC(=O)Nc1cccc(-c2ccccc2)c1`, the response was half-maximal at 2.8 µM (EC50).

As for `O=C(CCCCCCSC(=O)C1CCCC1)Nc1ccccc1`, the EC50 was determined as 21 µM.

In the case of `CC(C)C(=O)SCCCCCCNC(=O)c1ccc2ccccc2c1`, a half-maximal effect (EC50) was put at 12 µM.

For the molecule `CC(C)C(=O)SCCCCCCC(=O)Nc1nc2ccccc2s1`, a half-maximal response (EC50) required 9.5 µM.

In the case of `O=C(CCCCCCSSCCCCCCC(=O)Nc1ccccc1)Nc1ccccc1`, the EC50 is above 50 µM.

In the next test the target is Histone deacetylase (Homo sapiens) (UniProt Q13547+O15379+Q9UBN7+Q92769+Q9UQL6+Q8WUI4+Q9BY41+Q96DB2+P56524+Q9UKV0+Q969S8). The settings on record: at 100 µM.
As to `CSCCCCCCC(=O)Nc1ccccc1`, the inhibition (in general, the percentage by which the read-out fell short of the control) is 11%.

`O=C(CCCCCCS(=O)(=O)NO)Nc1ccccc1` yielded an inhibition of 14%.

Consider `C#CCN(CC#C)CCCCCC(=O)Nc1ccccc1`, for which the inhibition was found to be 0%.

Molecule `CC(=O)SCCCCCCC(=O)Nc1ccccc1` gave an inhibition of 85%.

`C#CCNCCCCCC(=O)Nc1ccccc1` displayed an inhibition of 14%.

Tested on in the next test: not listed separately
The experiment in a line: Effective Concentration of compound to inhibit the growth of human RXF-631L cells. Type of test: functional, cell-based.
Conditions: not given
For `CC(C)C(=O)SCCCCCCC(=O)Nc1nc(-c2ccccc2)cs1`, the half-maximal effective concentration (EC50) stood at 2.4 µM.

Source of the values: ChEMBL document CHEMBL1145185, “Novel inhibitors of human histone deacetylases: design, synthesis, enzyme inhibition, and cancer cell growth inhibition of SAHA-based non-hydroxamates” (J Med Chem, 2005).
